By inhibition is commonly meant the drop in the measured response relative to a control, in per cent.

Active and inactive are the calls of the source. No cut-off for these calls is given here.

Experimental findings from ChEMBL document CHEMBL3112522, “Bicyclic brominated furanones: a new class of quorum sensing modulators that inhibit bacterial biofilm formation” (Bioorg Med Chem, 2014) are described below.

In data set [1] the target is T1, Transcriptional activator protein LasR (Pseudomonas aeruginosa (strain ATCC 15692 / PAO1 / 1C / PRS 101 / LMG12228)) (UniProt P25084).
T1 sequence (whole entry): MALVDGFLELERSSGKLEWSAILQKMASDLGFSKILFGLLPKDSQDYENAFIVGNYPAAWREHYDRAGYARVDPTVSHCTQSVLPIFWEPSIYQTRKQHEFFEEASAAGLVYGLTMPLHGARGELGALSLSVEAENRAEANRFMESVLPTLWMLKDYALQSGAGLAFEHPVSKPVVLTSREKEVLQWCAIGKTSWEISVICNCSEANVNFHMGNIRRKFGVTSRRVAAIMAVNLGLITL
The data set is described as follows: Antagonist activity at LasR in Pseudomonas aeruginosa PAO-JP2 expressing LasI assessed as inhibition of GFP production at 50 to 300 uM after 24 hrs by fluorescence assay in presence of 3-oxo-C12-HSL. The gist of the method:
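PAO-JP2 (plasI-LVAgfp) grown in M9 with 300 µg/mL carbenicillin to OD600 0.1, given 1 µM 3-oxo-C12-HSL ± compound at varied concentrations, incubated 24 h at 37 °C with shaking at 250 rpm. GFP read at ex 500/em 540 nm, M9 background subtracted, divided by OD600 and normalized to the BF-free control. Four replicates.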

Data set [2] is described as follows: Cytotoxicity against human SK-N-SH cells assessed as cell survival at 400 uM incubated for 1 hr followed by compound washout measured immediately by CCK-8 assay relative to control. Type of data set: cell-based. Particulars: read-out: Survival. Summed up: (§1)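 SK-N-SH cells were grown in EMEM with 10% FBS, penicillin/streptomycin and 2.0 mM L-glutamine at 37 °C, 5% CO2. Wells were seeded at 5×10^4 cells/mL and left 24 h to adhere. Cells were exposed for 1 h in fresh medium, with DMSO-matched controls, then washed twice. After 0, 24 or 48 h recovery, CCK-8 A450 was read. Survival = (sample−medium)/(control−medium)×100.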

In data set [3] the test system is Escherichia coli. The data set is described as follows: Antibacterial activity against Escherichia coli RP437 expressing red fluorescence protein assessed as inhibition of biofilm formation measured as reduction in biomass at 200 uM after 24 hrs by confocal laser scanning microscopic analysis. The format is functional, organism-based. Summed up:
(§2)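 E. coli RP437 (pRSH103, red fluorescent; grown in LB with 10 µg/mL tetracycline) formed biofilms on 316 stainless-steel coupons with 200 µM compound or 0.4% DMSO control, static, 37 °C, 24 h. Coupons rinsed three times in 0.9% NaCl, then imaged by CLSM. COMSTAT gave biomass, mean thickness and surface area from z-stacks at four locations, normalized to the BF-free control. Four replicates.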

Data set [4] deals with Escherichia coli. The data set is described as follows: Antibacterial activity against Escherichia coli RP437 expressing red fluorescence protein assessed as inhibition of biofilm formation at 200 uM after 24 hrs by confocal laser scanning microscopic analysis. Type of data set: functional, organism-based. Summed up: as §2
The test system of data set [5] is Escherichia coli. Description: Antibacterial activity against Escherichia coli RP437 expressing red fluorescence protein assessed as inhibition of biofilm formation measured as reduction in surface area at 200 uM after 24 hrs by confocal laser scanning microscopic analysis. Type of data set: functional, organism-based. The gist of the method: as §2
The subject of data set [6] is Escherichia coli. The data set is described as follows: Toxicity in Escherichia coli RP437 assessed as planktonic growth inhibition at 200 uM up to 8 hrs. Conditions: in vivo. The format is organism-based. Summed up:
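E. coli RP437 in LB at 37 °C, started at OD600 0.05 in 96-well plates with 200 µM compound (DMSO stock), shaken at 250 rpm. OD600 read at 0, 2, 4, 6, 8, 10, 12 and 24 h, normalized to the BF-free control. Six replicates.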

Data set [7] in a line: Cytotoxicity against human SK-N-SH cells assessed as cell survival at 400 uM incubated for 1 hr followed by compound washout measured after 24 hrs by CCK-8 assay relative to control. The format is cell-based. Particulars: read-out: Survival. Summed up: as §1
On the technique in general: Tetrazolium assays rely on reduction of a dye to a coloured formazan, in cell work by metabolically active cells.

Data set [8] relates to Escherichia coli. The data set is described as follows: Antibacterial activity against Escherichia coli RP437 expressing red fluorescence protein assessed as inhibition of biofilm formation measured as reduction in mean thickness of biofilm at 200 uM after 24 hrs by confocal laser scanning microscopic analysis. Type of data set: functional, organism-based. Summed up: as §2

Data set [9] deals with T1, Transcriptional activator protein LasR (Pseudomonas aeruginosa (strain ATCC 15692 / PAO1 / 1C / PRS 101 / LMG12228)). Description: Antagonist activity at LasR in Pseudomonas aeruginosa PAO1 expressing LasI assessed as inhibition of GFP production at 50 to 300 uM after 24 hrs by fluorescence assay relative to control.
The target in data set [10] is T2, HTH-type quorum-sensing regulator RhlR (Pseudomonas aeruginosa (strain ATCC 15692 / PAO1 / 1C / PRS 101 / LMG12228)) (UniProt P54292).
T2 sequence (whole entry): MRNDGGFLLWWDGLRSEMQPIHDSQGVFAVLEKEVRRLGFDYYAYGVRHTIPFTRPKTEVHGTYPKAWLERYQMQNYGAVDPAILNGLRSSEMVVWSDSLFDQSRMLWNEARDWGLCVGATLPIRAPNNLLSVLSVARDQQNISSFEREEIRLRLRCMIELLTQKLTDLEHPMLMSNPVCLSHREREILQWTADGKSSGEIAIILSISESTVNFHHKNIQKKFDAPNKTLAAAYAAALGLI
Description: Agonist activity at RhlR in Pseudomonas aeruginosa PAO1 expressing RhlI assessed as effect on GFP production at 50 to 300 uM after 24 hrs by fluorescence assay relative to control. The gist of the method:
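PAO1 (prhlI-LVAgfp) grown in M9 with 300 µg/mL carbenicillin to OD600 0.1, exposed to compound at 50, 150 or 300 µM for 24 h at 37 °C with shaking at 250 rpm. Fluorescence read at ex 500/em 540 nm, M9 background subtracted, divided by OD600 and normalized to the BF-free control. Four replicates.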

Data set [11] in a line: Cytotoxicity against human SK-N-SH cells assessed as cell survival at 400 uM incubated for 1 hr followed by compound washout measured after 48 hrs by CCK-8 assay relative to control. Conditions: read-out: Survival. Type of data set: cell-based. The gist of the method: as §1
The test system of the next data set is SK-N-SH. The data set is described as follows: Cytotoxicity against human SK-N-SH cells assessed as cell survival at 100 uM incubated for 1 hr followed by compound washout measured up to 48 hrs by CCK-8 assay. The format is cell-based. Summed up: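 SK-N-SH cells seeded at 5×10^4 cells/mL (100 µL) in EMEM with 10% FBS and allowed to adhere 24 h. Exposed 1 h to 100 µM compound or DMSO control, washed twice, then allowed to recover 0, 24 or 48 h. Live cells measured by CCK-8 at A450. Survival = (sample − medium)/(control − medium) × 100.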

The test system of data set [12] is Pseudomonas aeruginosa. The data set is described as follows: Antibacterial activity against Pseudomonas aeruginosa PAO1 expressing green fluorescence protein assessed as inhibition of biofilm formation at 400 uM after 24 hrs by confocal laser scanning microscopic analysis. The format is functional, organism-based. Summed up:
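PA01-GFP (pSMC2; grown in LB with 300 µg/mL carbenicillin) formed biofilms on stainless-steel coupons with 400 µM compound, static, 37 °C, 24 h. Coupons rinsed three times in 0.9% saline, then imaged by CLSM.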

For data set [13], the system named is Pseudomonas aeruginosa. Description: Toxicity in Pseudomonas aeruginosa PAO1 assessed as planktonic growth inhibition at 400 uM after 24 hrs. Particulars: in vivo. The format is organism-based.

Regarding `CC1=C(Br)/C(=C\Br)OC1=O`, the inhibition entry (in [1]; with Escherichia coli [3]; with Escherichia coli [4]; in the data set on Escherichia coli [5]; in the data set on Escherichia coli [8]) was “Active” in each case. For the same compound, the viability at 1 h, 400 µM in data set [2] is 29%; in data set [7], less than 2%; in data set [11], less than 2%. Besides, the Activity result in the data set with Escherichia coli [6] and in the data set with SK-N-SH was “Toxic” in each case. In [9], the inhibition is 46%. For the same compound, the outcome in data set [10] was inactive.
As for `O=C1C=C(Br)/C(=C/Br)O1`, the inhibition result in the data set on Pseudomonas aeruginosa [12] was “Active”. Further, the Activity entry in the data set with Pseudomonas aeruginosa [13] is on record as “Toxic”.
